This note sets out measurements from ChEMBL document CHEMBL3098106 (Bioorg Med Chem, 2014).

Data set [1] is described as follows: Antitumor activity against Sprague-Dawley rat mammary tumor cells assessed as increase in apoptotic index at 200 mg/kg, po after 7 days by TUNEL assay relative to control. In kind it is functional. The method, boiled down:
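Female Sprague Dawley rats with N-methyl-nitrosourea-induced mammary cancers (about 200 mm²) were given the retinoid in Teklad diet for 7 days. BrdU was injected 2 h before CO₂ euthanasia. Cancers were excised and fixed in 10% formalin. Each index is the ratio of treated to vehicle-fed animals.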

Data set [2] concerns Rattus norvegicus. The data set can be described thus: Toxicity in Sprague-Dawley rat assessed as increase in body weight at 200 mg/kg, po after 7 days relative to control. In kind it is organism-based. Particulars: in vivo, 168 h. Also noted: dose 200 mg/kg, route oral.
The test system of data set [3] is Rattus norvegicus. The data set can be described thus: Toxicity in Sprague-Dawley rat assessed as liver weight measured per 100 g of body weight at 200 mg/kg, po after 7 days (reference value: 3.3 g). The conditions noted are these: in vivo, 168 h. The format is organism-based. On the set-up: dose 200 mg/kg, route oral.
The test system of data set [4] is Rattus norvegicus. Put plainly: Toxicity in 216 days old Sprague-Dawley rat assessed as increase in serum triglyceride level at 200 mg/kg, po administered with diet after 7 days relative to control. The format is organism-based. Also noted: dose 200 mg/kg, route oral. Particulars: in vivo, 168 h.
Data set [5] relates to Rattus norvegicus. Put plainly: Toxicity in 50 days old Sprague-Dawley rat assessed as increase in serum triglyceride level at 200 mg/kg, po administered with diet after 7 days relative to control. On the set-up: dose 200 mg/kg, route oral. The conditions noted are these: in vivo, 168 h. The format is organism-based.

In the case of `CC(=C/C=C/C(C)=C/C(=O)O)/C=C1\CCCc2ccccc21` [UAB-30], the Activity in data set [1] turned out to be 33%; in data set [2], 3%.

Take `CC1=C(/C=C/C(C)=C\C=C\C(C)=C\C(=O)O)C(C)(C)CCC1` [ALITRETINOIN]: the Activity in data set [2] is given as 3%.

For the molecule `CC(=C/C=C/C(C)=C/C(=O)O)/C=C1\CC[C@H](C)c2ccccc21`, the Activity in data set [1] came to 300%; in data set [3] it was 3.8 g; in data set [4] it was 175%; in data set [2], 3%.

In the case of `C=C(c1ccc(C(=O)O)cc1)c1cc2c(cc1C)C(C)(C)CCC2(C)C` [BEXAROTENE], the Activity in data set [2] turned out to be 3%.

`CC(=C/C=C/C(C)=C/C(=O)O)/C=C1\CCC(C)c2ccccc21` (racemic): the Activity in data set [5] is recorded as 566%; in data set [1] it was 300%; in data set [4] it was 370%; in data set [2], 3%.

In the case of `CC(=C/C=C/C(C)=C/C(=O)O)/C=C1\CC[C@@H](C)c2ccccc21`, the Activity in data set [1] was 150%; in data set [3], 4.2 g; in data set [2], 3%.
